core dimer inh – inhibitors of HCV core protein dimerization, primary screen, biochemical, TR-FRET, high-throughput; inhibition, % at 5 µM; 0.33% of 300,000 active; TR-FRET GST/Flag-core106 dimerization, 1536-well;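 active = inhibition above the mean of all tested compounds plus 3 SD, set per screening campaign, cut at about 45% in these data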
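System: GST/Flag-tagged HCV core106 proteins. Incubation: compound-protein-antibody incubation 4 h at 22.5 °C. Technique: HTRF with 340 nm excitation, 617/671 nm emission. Medium: KF-containing HEPES buffer, pH 7.45, DTT, CHAPS, BSA. Read-out: inhibition (%) from 671 over 617 nm ratio. Also added: Eu(K)-anti-GST 90 ng/mL plus XL665-anti-Flag 1 µg/mL.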
TAAR1 antag – human TAAR1 antagonists, primary screen, Fluo-8 calcium fluorescence, CHO RD-HGA16 cells; inhibition, % at 3 µM; AID 624466, 2012; antagonist; 1.5% of 360,000 active; Trace amine-associated receptor 1 (Homo sapiens), Q96RJ0;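 active = inhibition above a per-plate cutoff, the mean inhibition of test compounds on that plate plus 3 SD, cut at about 49% in these data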;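 also: 0% = DMSO plus EC80 beta-PEA response and 100% = DMSO alone without agonist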
Target sequence (Q96RJ0 whole entry, looked up): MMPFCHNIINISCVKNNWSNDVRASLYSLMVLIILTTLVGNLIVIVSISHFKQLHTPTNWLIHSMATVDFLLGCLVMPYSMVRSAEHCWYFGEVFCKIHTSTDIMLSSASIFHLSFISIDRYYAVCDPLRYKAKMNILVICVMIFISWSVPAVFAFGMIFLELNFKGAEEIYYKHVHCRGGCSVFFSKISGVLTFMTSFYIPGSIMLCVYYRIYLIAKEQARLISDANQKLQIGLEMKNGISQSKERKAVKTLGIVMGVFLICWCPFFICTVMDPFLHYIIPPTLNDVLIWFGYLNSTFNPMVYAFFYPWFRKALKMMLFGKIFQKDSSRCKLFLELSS
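Test system – hTAAR1-expressing CHO RD-HGA16 cells, Gα16-coupled · Also added – β-PEA at EC80 concentration, post-compound challenge · Compound – 3 µM, single point · Incubation – dye loading 75 min at 37 °C, then 30 min room temperature · Measured by – Fluo-8 intracellular calcium dye fluorescence, real-time kinetic reads · Benchmarks – vehicle and agonist controls · Replicates – singlicate, one well per test compound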
rCAG binder-1 – binders of r(CAG) RNA repeats, primary screen, biochemical, fluorescence. r(CAG) RNA repeat, TO-PRO-1 dye displacement fluorescence. inhibition, % at 3 µM. 1.3% of 370,000 active. AID 651821, 2012;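 active = inhibition above the plate cutoff, the mean of all test compounds on that plate plus 3 SD, cut at about 35% in these data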;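 also: 0% = DMSO alone and 100% = 100 µM mitoxantrone as full dye displacement; higher means more dye released from RNA so lower well fluorescence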
TAAR1 ag – human TAAR1 agonists, primary screen, Fluo-8 calcium fluorescence, CHO RD-HGA16 cells; 0.99% of 360,000 active; vehicle wells 0%, saturating PEA agonist 100%; activation, % at 3 µM; AID 624467, 2012;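 active = activation above the mean activation of all test compounds in the run plus 3 SD, cut at about 38% in these data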
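test system = CHO RD-HGA16 cells carrying human TAAR1 plus Gα16 | schedule = 17-24 h seeding, 75 min 37 °C dye, 30 min RT | compound dosing = 3 µM single concentration | control set = DMSO and PEA EC100 | replicates = n 1 | signal = Fluo-8 fluorescence, 5 s baseline then 140 s kinetic read | measure = percent activation vs PEA EC100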
NS3 helicase inh – inhibitors of HCV NS3 helicase, primary screen, biochemical, Cy5 molecular beacon fluorescence | NS3 helicase DNA unwinding | inhibition, % at 10.9 µM | 0.56% of 290,000 active;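 active = inhibition above the mean of all tested compounds plus 3 SD, set per campaign, cut at about 35% in these data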;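 also: 0% = DMSO wells and 100% = thioflavine S control wells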
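Assay system: hepatitis C virus NS3 helicase domain fragment enzyme. Also added: annealed dual-labelled DNA beacon duplex, ATP-started. Timing: 1 h reaction at 25 °C, ATP-initiated. Technique: Cy5 fluorescence at 0 and 60 min, beacon hairpin quenching. Evaluation: % inhibition of unwinding. Replication: one well per compound.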
rCAG binder conf – small molecules binding CAG repeat RNA – biochemical, fluorescence, confirmation | shares compounds with rCAG binder-1 | r(CAG) RNA repeat, TO-PRO-1 dye displacement fluorescence | inhibition, % at 3 µM | 70% of 4,300 active;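 active = inhibition above a per-plate cutoff, the mean inhibition of sample wells plus 3 SD, cut at about 35% in these data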;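 also: loss of TO-PRO-1 fluorescence as compound displaces dye from 1x1 AA loop RNA; 0% = DMSO only wells and 100% = 100 µM mitoxantrone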
DNA CAG counter – displacement of TO-PRO-1 from CAG DNA duplex, counter-screen for rCAG RNA repeat binder project, biochemical, fluorescence, TO-PRO-1 dye, d(CAG) DNA oligo; shares compounds with rCAG binder-1; d(CAG) DNA oligo TO-PRO-1 dye displacement; inhibition, % at 3 µM; 94% of 4,300 active; AID 652068, 2013;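 active = inhibition above its plate's cutoff, the mean test-well inhibition plus 3 SD, cut at about 4.8% in these data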;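 also: 0% = DNA dye mix with DMSO and 100% = 100 µM mitoxantrone; hits displace the dye from DNA and so lower well fluorescence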
dCAG dye DR – inhibitors of DNA CAG/GTC TO-PRO-1 complex, dose response, counter-screen for rCAG RNA repeat binder project, biochemical, fluorescence, TO-PRO-1 dye; shares compounds with rCAG binder-1; DNA CAG/GTC duplex TO-PRO-1 dye displacement fluorescence; IC50, µM; 20% of 250 active; AID 686960, 2013; in the data active = IC50 below about 10 µM
dCAG TOPRO ctr – TO-PRO-1 dye complex inhibitors on d(CAG) DNA, dose response, counter-screen, biochemical, fluorescence, late stage; 80% of 30 active; AID 720649, 2013; IC50, µM; shares compounds with rCAG binder-1; d(CAG) DNA duplex TO-PRO-1 dye displacement
rCAG binder-2 – molecules binding r(CAG) RNA repeats, late stage dose response, late-stage follow-up, biochemical, fluorescence, dose response, powder samples; shares compounds with rCAG binder-1; r(CAG) RNA TO-PRO-1 dye displacement; IC50, µM; 100% of 30 active
Numbers without * were called inactive; i = inactive; x = no result shown. Shown are actives, neighbours in structure and some others; about 3.7% of the full set was active somewhere. Unless noted, no rule for the calls is given here.

SMILES	core dimer inh	TAAR1 antag	rCAG binder-1	TAAR1 ag	NS3 helicase inh	rCAG binder conf	DNA CAG counter	others
CCN(CC)C(=O)CNc1nnnn1-c1ccccc1	x	x	2.4	x	x	x	x
COCCN=c1scc(-c2ccco2)n1/N=C/c1ccc(O)c(O)c1O	53.9*	-3.9	47.9*	-1.0	20.9	59.9*	29.8*
CCCCCCCCN1C(=O)[C@@H](CC(=O)NCc2cccs2)C[C@@]2(C(=O)OC)C1=C[C@H](C(C)(C)C)O[C@@H]2C	x	-16.1	3.3	-1.0	x	x	x
COc1ccc(-c2csc(Nc3ccc(S(=O)(=O)Nc4cc(C)on4)cc3)n2)cc1C	26.2	49.0*	92.6*	11.7	10.3	82.2*	42.6*
Cc1nc2cc(-c3ccsc3-n3c(C)ccc3C)[nH]n2c(=O)c1Cl	0.0	20.6	50.6*	9.1	23.9	60.5*	26.4*
COC(=O)CC1=NN(c2ccccc2)C(=O)/C1=C\c1ccc(OC)cc1	-6.4	-2.4	41.8*	2.8	20.2	28.5	8.3*
O=S(=O)(c1ccc(NC(=S)NN=C(Cc2ccccc2)Cc2ccccc2)cc1)N1CCOCC1	28.1	13.7	9.0	-1.6	6.6	x	x
CSc1ccc(/C=C/C(=O)NC(=O)c2ccccc2O)cc1	8.2	15.2	38.2*	8.0	16.9	25.9	8.7*
COc1ccc(-c2c(Cc3ccccc3)nc(NC(=O)c3ccccc3)n2Cc2ccccc2)cc1	x	x	7.8	x	x	x	x
O=C(C1CCCN1S(=O)(=O)c1ccccc1[N+](=O)[O-])N1CCc2ccccc2C1 (stereo not drawn)	x	x	2.1	x	x	x	x
O=C(NCC1COc2ccccc2O1)c1ccc(NC(=O)C(Cl)Cl)cc1 (stereo not drawn)	x	x	4.0	x	x	x	x
CSc1nnc(-c2ccccc2N=Cc2c(C)[nH]n(-c3ccc4ccccc4c3)c2=O)c(=O)[nH]1	10.0	9.0	67.7*	7.4	16.2	70.5*	32.4*	dCAG dye DR=9.19*
Cc1ccc(S(=O)(=O)Nc2nc3ccccc3nc2N2CCN(c3ccccc3F)CC2)cc1	21.6	15.8	53.7*	8.0	4.0	67.7*	27.9*
CCOC(=O)C(=CNc1ccc(C(F)(F)F)cc1Cl)C(=O)OCC	3.5	-59.9	-1.4	-1.9	-7.2	x	x
CCOC(=O)c1csc(NC(=O)Nc2cccc(Cl)c2)n1	8.7	1.8	59.2*	16.1	-6.1	49.8*	28.0*
CCN(Cc1ccccc1)C(=O)CCCN1C(=O)COc2ccc(C)cc21	x	x	-2.5	x	x	x	x
CC1CCc2c(C(=O)Nc3cccc(-c4nn[nH]n4)c3)csc2C1 (stereo not drawn)	5.0	-8.2	64.6*	0.4	-11.2	46.4*	13.1*
COc1cc(/C=C2/C(=O)N(c3ccc(C)c(C)c3)N=C2C)cc([N+](=O)[O-])c1O	-9.0	-13.6	37.1*	-1.8	24.1	45.8*	11.9*
COC(=O)c1c(NS(=O)(=O)c2ccc3ccccc3c2)sc2c1CCCC2	15.8	26.4	43.9*	9.2	7.5	69.5*	31.8*	dCAG dye DR=i;dCAG TOPRO ctr=2.94*;rCAG binder-2=1.04*
COc1ccc(C(=O)C(=O)N2CCN(C(=O)c3cc(C(F)(F)F)cc(C(F)(F)F)c3)CC2)cc1OC	x	-20.8	0.8	-0.1	x	x	x
CCOC(=O)Cc1csc(NC(=O)c2ccc(Br)o2)n1	-7.7	-1.3	-2.1	2.0	-6.0	x	x
COc1ccc(NC(=O)c2cc3ccccc3cc2O)cc1	19.0	0.6	45.7*	14.3	20.7	39.4*	15.9*
Cc1ccc(C)c(/C=C(\C(=O)O)c2ccc(S(=O)(=O)N3CCCCC3)s2)c1	57.1*	3.2	46.7*	-1.7	18.7	45.2*	18.5*
O=C(O)CCC(=O)N1N=C(c2cccs2)CC1c1cn(-c2ccccc2)nc1-c1ccccc1 (stereo not drawn)	40.8	8.2	53.8*	7.1	6.6	60.6*	19.1*
Cc1ccc([C@H]2C(C(=O)O)=C[C@@H](CC3CCCC3)N2S(=O)(=O)c2ccc(C)cc2)cc1	x	-11.9	67.9*	-1.2	x	73.1*	27.3*	dCAG dye DR=i
SMILES	core dimer inh	TAAR1 antag	rCAG binder-1	TAAR1 ag	NS3 helicase inh	rCAG binder conf	DNA CAG counter	others
CCOC(=O)[C@@]12CN(C(=O)OC(C)(C)C)CC=C1N(Cc1ccc(OC)cc1)C(=O)[C@H]2CC(=O)N1CCOCC1	x	x	3.1	x	x	x	x
O=C(Cc1csc(NC(=O)Nc2ccc(Cl)cc2)n1)NC1CCCC1	-5.9	46.3	40.5*	13.0	x	16.2	14.7*
CC(=O)N(CCC(Cc1ccccc1)c1ccco1)Cc1ccco1 (stereo not drawn)	5.9	-17.9	-0.7	-1.2	20.7	x	x
COc1cc(/C=C(/C#N)c2ccccc2)ccc1Oc1ccc([N+](=O)[O-])cn1	2.2	19.4	2.8	6.6	0.5	x	x
O=C(Cc1ccccc1)N1CCC(Oc2cccnc2)CC1	x	x	2.8	x	x	x	x
Cc1ccccc1S(=O)(=O)N1[C@@H](c2ccc(Br)cc2)C(C(=O)O)=CC[C@H]1c1ccc(Cl)cc1	x	37.8	87.9*	-1.0	x	83.8*	56.6*
CCc1csc(N2[C@H](CN(CCOC)S(=O)(=O)c3ccccc3[N+](=O)[O-])[C@H](c3ccccc3)[C@@H]2CO)n1	x	x	6.7	x	x	x	x
O=C(O)c1ccccc1C(=O)Nc1nc(-c2ccc3ccccc3c2)cs1	12.4	-33.3	70.2*	-1.5	-3.2	63.3*	26.3*
Cc1cc(F)ccc1C(=O)N1CCC(Oc2cccnc2)CC1	x	x	-1.3	x	x	x	x
